# Experimental data of several laboratories.
# Compare with care: the assays were run in different laboratories.
# Target: G protein-coupled receptor kinase 6 (GRK6, Homo sapiens, UniProt P43250)
SMILES,read-out,action,technique,concentration,measurement,value
COc1cc2ncnc(Nc3ccc(Oc4ccccc4)c(C)c3C)c2cc1OC,enzyme activity,inhibitor,,1 µM,inhibition,-2%
CCCS(=O)(=O)Nc1ccc(F)c(C(=O)c2c[nH]c3ncc(-c4ccc(Cl)cc4)cc23)c1F,enzyme activity,inhibitor,,1 µM,inhibition,< 10%
CCCOc1ccc(OC)c(F)c1C(=O)c1ccc(C(=O)N[C@@H]2CNC[C@H]2NC(=O)c2ccc3[nH]ncc3c2)cc1,enzyme activity,inhibitor,,10 µM,remaining activity,104%
COc1cc(Cl)c(C(=O)N[C@@H](CN[C@H]2CC[C@@H](N)CC2)Cc2ccc(C#N)cc2)cc1-c1ccc(CN[C@H](C)c2ccc(C)cc2)o1,enzyme activity,inhibitor,,1 µM,remaining activity,100%
CCN(CC)CCNC(=O)c1c(C)[nH]c(/C=C2\C(=O)Nc3ccc(F)cc32)c1C,enzyme activity,inhibitor,,10 µM,inhibition,73%
CC(C)(C)c1nc(-c2cccc(NS(=O)(=O)c3c(F)cccc3F)c2F)c(-c2ccnc(N)n2)s1,enzyme activity,inhibitor,radiometric,1 µM,remaining activity,79%
CNC(=O)c1cc(Oc2ccc(NC(=O)Nc3ccc(Cl)c(C(F)(F)F)c3)cc2)ccn1,enzyme activity,inhibitor,,0.3 µM,inhibition,2%
Cc1cc(NC(=O)c2cccc3cc(-c4cccc5[nH]nc(N)c45)ccc23)ccc1F,enzyme activity,inhibitor,,0.1 µM,activity vs control,93%
CN1CC(Oc2cnc(C#N)cc2-c2ccn3nc(NC(=O)C4CC4)cc3c2)C1,enzyme activity,inhibitor,,1 µM,inhibition,9%
O=C(Nc1cnn(-c2csc(C(=O)NC3COC3)c2)c1)Nc1ccccc1Cl,enzyme activity,inhibitor,,5 µM,remaining activity,97.9%
Cc1ccc(C(=O)NCc2ccsc2)cc1C#Cc1cn(C(C)C)c2ncnc(N)c12,enzyme activity,inhibitor,,1 µM,activity vs control,109%
Cc1ccc(Nc2nccc(N(C)c3ccc4c(C)n(C)nc4c3)n2)cc1S(N)(=O)=O,enzyme activity,inhibitor,,10 µM,inhibition,2%
N#CCCc1ccc2c(c1)-c1[nH]c3ccc([N+](=O)[O-])cc3c1CC(=O)N2,cell-free assay,,,0.5 µM,remaining signal,91.5%
